Assay results as given in ChEMBL document CHEMBL2390926, “Identification of novel FLT3 kinase inhibitors” (Eur J Med Chem, 2013).
Active and inactive are the calls of the source. The calls are words filed in the database; no cut-off is given here.

How the values were obtained:
[1] = Cytotoxicity against mouse BA/F3 cells transfected with FLT3-ITD after 24 hrs by plate reader analysis; conditions: BaF3, 24 h
[2] = target: Tyrosine-protein kinase SYK (Homo sapiens) (UniProt P43405); test: Inhibition of SYK (unknown origin) transfected in mouse Ba/F3 cells at 1 uM after 24 hrs; format: cell-based; conditions: BaF3
[3] = target: Tyrosine-protein kinase receptor UFO (Homo sapiens) (UniProt P30530); test: Inhibition of AXL (unknown origin) transfected in mouse Ba/F3 cells at 1 uM after 24 hrs; format: cell-based; conditions: BaF3
Summary of the method: (§1)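 Kinase specificity panel: each Ba/F3 line transformed with one of 24 tyrosine kinases depends on that kinase to grow. Cells were given compound at 1 or 5 µM for 24 h, with DMSO as comparator. Percentage growth was read by ATP-lite luminescence and reported as mean ± SEM.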

[4] = target: Tyrosine-protein kinase ABL2 (Homo sapiens) (UniProt P42684); test: Inhibition of ABL2 (unknown origin) transfected in mouse Ba/F3 cells at 1 uM after 24 hrs; format: cell-based; conditions: BaF3
Summary of the method: as §1

[5] = target: T1, Megakaryocyte-associated tyrosine-protein kinase (Homo sapiens) (UniProt P42679); test: Inhibition of MATK1 (unknown origin) transfected in mouse Ba/F3 cells at 1 uM after 24 hrs; format: cell-based; conditions: BaF3
T1 sequence (whole entry): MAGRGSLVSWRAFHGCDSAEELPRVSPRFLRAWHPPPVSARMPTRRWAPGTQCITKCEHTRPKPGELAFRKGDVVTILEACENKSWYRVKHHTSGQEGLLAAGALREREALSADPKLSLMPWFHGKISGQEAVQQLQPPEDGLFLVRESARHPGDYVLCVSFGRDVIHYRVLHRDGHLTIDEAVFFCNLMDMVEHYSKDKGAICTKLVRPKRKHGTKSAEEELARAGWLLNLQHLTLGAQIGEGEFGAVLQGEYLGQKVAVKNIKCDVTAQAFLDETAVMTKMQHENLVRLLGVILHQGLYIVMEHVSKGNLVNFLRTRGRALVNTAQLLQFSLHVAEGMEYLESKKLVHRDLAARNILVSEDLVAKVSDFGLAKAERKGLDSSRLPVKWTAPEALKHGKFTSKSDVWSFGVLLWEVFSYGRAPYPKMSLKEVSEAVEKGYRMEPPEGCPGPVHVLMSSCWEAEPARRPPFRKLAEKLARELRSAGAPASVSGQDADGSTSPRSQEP

[6] = target: Vascular endothelial growth factor receptor 3 (Homo sapiens) (UniProt P35916); test: Inhibition of FLT4 (unknown origin) transfected in mouse Ba/F3 cells at 1 uM after 24 hrs; format: cell-based; conditions: BaF3
Summary of the method: as §1

[7] = target: Ephrin type-A receptor 5 (Homo sapiens) (UniProt P54756); test: Inhibition of EPHA5 (unknown origin) transfected in mouse Ba/F3 cells at 1 uM after 24 hrs; format: cell-based; conditions: BaF3
Summary of the method: as §1

[8] = test system: MV4-11; test: Cytotoxicity against human MV4-11 cells after 72 hrs by plate reader analysis; format: functional, cell-based; conditions: MV4-11, 72 h
[9] = target: Epidermal growth factor receptor (Homo sapiens) (UniProt P00533); test: Inhibition of EGFR (unknown origin) transfected in mouse Ba/F3 cells at 1 uM after 24 hrs; format: cell-based; conditions: BaF3
Summary of the method: as §1

[10] = target: T2, Receptor-type tyrosine-protein kinase FLT3 (Mus musculus) (UniProt Q00342); test: Inhibition of FLT3 phosphorylation in mouse Ba/F3 cells transfected with FLT3-ITD cells at 500 nM after 90 mins by Western blot analysis; format: cell-based; conditions: BaF3
T2 sequence (whole entry): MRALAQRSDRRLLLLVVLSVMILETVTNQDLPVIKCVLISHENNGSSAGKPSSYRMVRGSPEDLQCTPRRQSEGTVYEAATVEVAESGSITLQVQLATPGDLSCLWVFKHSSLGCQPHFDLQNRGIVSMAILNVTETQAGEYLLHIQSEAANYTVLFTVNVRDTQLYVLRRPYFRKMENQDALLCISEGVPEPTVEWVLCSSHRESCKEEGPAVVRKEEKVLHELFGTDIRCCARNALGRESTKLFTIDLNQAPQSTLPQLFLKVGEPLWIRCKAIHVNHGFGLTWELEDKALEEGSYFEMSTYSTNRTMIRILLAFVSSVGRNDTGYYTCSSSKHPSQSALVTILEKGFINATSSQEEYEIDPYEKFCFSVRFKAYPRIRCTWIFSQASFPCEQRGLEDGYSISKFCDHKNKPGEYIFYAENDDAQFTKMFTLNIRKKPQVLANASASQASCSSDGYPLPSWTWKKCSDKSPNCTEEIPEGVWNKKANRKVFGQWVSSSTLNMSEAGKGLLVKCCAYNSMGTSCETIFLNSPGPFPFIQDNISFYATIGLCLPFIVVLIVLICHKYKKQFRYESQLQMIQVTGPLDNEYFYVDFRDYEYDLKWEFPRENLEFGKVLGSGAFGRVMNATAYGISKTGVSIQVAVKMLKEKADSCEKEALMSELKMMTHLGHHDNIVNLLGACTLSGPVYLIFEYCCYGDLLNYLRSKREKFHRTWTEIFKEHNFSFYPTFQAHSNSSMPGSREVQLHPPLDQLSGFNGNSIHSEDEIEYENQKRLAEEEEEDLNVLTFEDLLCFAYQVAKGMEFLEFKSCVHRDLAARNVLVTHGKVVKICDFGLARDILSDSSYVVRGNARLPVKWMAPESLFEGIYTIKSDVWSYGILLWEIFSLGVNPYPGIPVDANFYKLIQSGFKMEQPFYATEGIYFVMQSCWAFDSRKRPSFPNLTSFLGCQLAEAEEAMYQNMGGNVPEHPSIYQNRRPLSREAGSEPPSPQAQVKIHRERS
Summary of the method: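 Ba/F3-FLT3-ITD cells were treated for 90 min with increasing doses. They were lysed in buffer with 1 mM NaVO4 and protease inhibitors, then reduced and run on Bis-Tris 4–12% gels for Western blot. Phospho-FLT3 and phospho-STAT5 were detected, with total FLT3 and STAT5 as loading controls.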

Sequence of Epidermal growth factor receptor (Homo sapiens) (P00533 whole entry): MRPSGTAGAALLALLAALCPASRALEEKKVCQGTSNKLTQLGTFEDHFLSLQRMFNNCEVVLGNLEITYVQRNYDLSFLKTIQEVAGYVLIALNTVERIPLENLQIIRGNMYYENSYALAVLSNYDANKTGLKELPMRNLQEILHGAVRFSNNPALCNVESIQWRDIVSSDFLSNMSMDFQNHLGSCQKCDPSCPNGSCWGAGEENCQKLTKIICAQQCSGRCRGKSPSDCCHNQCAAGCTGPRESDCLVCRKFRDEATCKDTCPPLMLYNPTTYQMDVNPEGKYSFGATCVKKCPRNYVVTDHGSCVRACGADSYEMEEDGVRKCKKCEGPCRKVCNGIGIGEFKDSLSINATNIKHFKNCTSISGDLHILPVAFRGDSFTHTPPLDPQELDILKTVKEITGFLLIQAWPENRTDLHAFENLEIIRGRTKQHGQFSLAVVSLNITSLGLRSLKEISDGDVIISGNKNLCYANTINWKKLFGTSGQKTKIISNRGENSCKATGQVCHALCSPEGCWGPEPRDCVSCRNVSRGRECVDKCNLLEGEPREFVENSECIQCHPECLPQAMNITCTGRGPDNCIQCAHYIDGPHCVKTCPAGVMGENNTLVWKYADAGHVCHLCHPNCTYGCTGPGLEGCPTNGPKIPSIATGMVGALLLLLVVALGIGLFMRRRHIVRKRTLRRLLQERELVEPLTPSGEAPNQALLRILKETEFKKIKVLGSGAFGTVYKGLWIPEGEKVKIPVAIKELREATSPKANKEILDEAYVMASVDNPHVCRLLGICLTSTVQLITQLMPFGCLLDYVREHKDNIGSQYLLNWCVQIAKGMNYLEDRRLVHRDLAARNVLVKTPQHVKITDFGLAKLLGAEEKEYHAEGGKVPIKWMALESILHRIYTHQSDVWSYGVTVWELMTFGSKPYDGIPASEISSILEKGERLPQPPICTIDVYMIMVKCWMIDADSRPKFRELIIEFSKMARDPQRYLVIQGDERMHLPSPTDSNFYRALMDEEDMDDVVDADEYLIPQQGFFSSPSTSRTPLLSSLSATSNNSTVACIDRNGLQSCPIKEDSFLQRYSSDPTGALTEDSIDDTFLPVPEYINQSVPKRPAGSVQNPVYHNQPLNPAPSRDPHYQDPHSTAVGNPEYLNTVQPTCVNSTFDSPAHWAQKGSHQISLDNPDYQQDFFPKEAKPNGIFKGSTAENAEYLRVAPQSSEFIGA
Sequence of Tyrosine-protein kinase ABL2 (Homo sapiens) (P42684 whole entry): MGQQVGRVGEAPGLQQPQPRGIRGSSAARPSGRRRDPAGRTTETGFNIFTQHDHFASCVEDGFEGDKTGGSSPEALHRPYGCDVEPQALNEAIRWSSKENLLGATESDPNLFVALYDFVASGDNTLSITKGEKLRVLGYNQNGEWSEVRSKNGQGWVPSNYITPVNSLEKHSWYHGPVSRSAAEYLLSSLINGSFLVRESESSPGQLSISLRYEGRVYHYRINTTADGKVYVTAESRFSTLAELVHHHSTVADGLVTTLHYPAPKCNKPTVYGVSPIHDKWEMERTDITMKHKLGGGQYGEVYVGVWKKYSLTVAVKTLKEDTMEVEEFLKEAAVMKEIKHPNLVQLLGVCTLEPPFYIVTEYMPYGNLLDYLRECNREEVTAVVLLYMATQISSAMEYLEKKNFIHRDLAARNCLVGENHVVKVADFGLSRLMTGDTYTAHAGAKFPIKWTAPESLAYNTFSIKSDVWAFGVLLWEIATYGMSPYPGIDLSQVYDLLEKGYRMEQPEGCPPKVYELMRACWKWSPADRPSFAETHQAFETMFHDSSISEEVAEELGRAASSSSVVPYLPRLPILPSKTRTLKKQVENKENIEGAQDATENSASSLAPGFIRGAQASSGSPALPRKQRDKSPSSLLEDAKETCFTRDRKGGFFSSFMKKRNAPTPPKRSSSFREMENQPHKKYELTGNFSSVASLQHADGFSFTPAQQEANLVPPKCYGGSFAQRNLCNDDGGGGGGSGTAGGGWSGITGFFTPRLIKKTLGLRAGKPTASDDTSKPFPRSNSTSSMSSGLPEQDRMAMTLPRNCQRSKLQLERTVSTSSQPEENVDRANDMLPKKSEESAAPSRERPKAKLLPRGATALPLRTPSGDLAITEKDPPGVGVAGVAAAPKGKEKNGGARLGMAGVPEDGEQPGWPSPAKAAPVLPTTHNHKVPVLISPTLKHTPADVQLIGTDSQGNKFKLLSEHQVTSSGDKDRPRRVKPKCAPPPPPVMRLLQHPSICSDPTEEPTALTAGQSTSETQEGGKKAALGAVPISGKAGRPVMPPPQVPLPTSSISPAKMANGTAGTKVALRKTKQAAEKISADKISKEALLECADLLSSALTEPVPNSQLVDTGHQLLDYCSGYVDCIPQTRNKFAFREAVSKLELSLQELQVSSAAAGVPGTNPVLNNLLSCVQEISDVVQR
Sequence of Vascular endothelial growth factor receptor 3 (Homo sapiens) (P35916 whole entry): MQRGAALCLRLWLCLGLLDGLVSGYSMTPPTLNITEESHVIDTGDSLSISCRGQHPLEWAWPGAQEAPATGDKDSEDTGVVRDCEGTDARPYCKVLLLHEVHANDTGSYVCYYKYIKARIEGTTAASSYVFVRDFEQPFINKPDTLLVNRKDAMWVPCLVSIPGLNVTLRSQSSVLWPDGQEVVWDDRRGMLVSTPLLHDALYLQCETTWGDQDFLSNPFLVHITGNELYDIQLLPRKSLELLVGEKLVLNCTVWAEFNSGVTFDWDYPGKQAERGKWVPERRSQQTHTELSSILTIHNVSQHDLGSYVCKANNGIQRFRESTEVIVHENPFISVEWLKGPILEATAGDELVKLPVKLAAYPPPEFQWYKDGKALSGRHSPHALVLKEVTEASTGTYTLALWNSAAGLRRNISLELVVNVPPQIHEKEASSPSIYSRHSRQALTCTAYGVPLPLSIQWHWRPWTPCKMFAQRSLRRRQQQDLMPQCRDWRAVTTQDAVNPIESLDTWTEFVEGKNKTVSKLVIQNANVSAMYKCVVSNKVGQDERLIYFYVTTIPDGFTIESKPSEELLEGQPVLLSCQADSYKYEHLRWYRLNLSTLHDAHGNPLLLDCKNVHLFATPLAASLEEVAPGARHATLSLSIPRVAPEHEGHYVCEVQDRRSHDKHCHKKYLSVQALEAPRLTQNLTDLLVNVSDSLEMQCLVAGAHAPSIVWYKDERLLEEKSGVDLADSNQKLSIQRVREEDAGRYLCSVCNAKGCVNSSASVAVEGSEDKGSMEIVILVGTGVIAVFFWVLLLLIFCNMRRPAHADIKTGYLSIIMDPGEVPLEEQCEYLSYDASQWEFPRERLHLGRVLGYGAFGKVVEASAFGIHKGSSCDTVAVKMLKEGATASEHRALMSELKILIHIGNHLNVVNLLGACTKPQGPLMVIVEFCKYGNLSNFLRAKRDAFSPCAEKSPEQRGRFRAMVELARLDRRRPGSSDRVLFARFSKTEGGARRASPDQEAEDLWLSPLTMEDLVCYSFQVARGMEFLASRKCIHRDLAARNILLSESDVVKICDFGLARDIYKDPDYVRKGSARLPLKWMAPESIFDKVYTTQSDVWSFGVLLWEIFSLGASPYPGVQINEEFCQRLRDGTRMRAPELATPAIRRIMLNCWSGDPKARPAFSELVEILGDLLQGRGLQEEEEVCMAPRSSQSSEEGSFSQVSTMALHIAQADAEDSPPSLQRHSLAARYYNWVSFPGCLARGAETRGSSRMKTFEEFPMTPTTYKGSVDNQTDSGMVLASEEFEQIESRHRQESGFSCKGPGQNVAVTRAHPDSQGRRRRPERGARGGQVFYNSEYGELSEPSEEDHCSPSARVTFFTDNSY
Sequence of Ephrin type-A receptor 5 (Homo sapiens) (P54756 whole entry): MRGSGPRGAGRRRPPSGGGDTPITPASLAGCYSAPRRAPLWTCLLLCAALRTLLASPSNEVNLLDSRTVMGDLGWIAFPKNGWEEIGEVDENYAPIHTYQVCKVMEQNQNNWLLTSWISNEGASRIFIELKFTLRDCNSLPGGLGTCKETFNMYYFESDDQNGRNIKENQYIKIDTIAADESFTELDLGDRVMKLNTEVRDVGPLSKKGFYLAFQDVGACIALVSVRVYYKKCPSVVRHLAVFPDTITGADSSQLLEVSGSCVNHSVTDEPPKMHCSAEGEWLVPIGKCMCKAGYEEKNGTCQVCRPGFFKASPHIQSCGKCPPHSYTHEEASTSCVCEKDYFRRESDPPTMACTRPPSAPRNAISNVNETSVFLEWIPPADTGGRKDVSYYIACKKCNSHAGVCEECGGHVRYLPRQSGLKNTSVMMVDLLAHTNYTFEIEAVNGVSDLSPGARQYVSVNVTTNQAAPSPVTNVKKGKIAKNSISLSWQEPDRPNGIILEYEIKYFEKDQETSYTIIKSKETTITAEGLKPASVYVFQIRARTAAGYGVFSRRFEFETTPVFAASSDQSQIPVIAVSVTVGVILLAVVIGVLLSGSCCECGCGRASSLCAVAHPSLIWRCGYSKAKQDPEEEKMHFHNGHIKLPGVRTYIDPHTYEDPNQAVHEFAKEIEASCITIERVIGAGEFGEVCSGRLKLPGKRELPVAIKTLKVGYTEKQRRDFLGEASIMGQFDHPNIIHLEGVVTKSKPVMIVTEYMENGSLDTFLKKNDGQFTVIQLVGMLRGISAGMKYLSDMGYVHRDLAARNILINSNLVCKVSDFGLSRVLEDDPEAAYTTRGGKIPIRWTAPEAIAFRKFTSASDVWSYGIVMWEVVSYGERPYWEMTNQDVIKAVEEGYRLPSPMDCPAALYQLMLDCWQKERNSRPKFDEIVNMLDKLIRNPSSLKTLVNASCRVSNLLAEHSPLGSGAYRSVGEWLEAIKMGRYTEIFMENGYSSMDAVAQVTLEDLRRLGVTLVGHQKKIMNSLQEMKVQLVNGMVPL

| Compound | inhibition [2] | inhibition [3] | inhibition [4] | inhibition [5] | inhibition [6] | inhibition [7] | inhibition [9] | inhibition [10] | EC50 [1] | EC50 [8] |
| --- | --- | --- | --- | --- | --- | --- | --- | --- | --- | --- |
| COc1ccc(C(=O)Nc2cc(-c3ccccc3)[nH]n2)cc1 | inactive | inactive | inactive | inactive | inactive | inactive | inactive | – | 36 nM | 142 nM |
| Fc1ccc(-c2n[nH]cc2-c2ccncc2)cc1Cl | – | – | – | – | – | – | – | Active | 405 nM | 2760 nM |
| Cc1ccc(-n2cnc3cc(Nc4nnc(C)c5ccccc45)ccc32)cc1 | – | – | – | – | – | – | – | Active | 717 nM | 3410 nM |

Continued, in another order:

| inhibition [2] | inhibition [3] | inhibition [4] | inhibition [5] | inhibition [6] | inhibition [7] | inhibition [9] | inhibition [10] | Compound | EC50 [1] | EC50 [8] |
| --- | --- | --- | --- | --- | --- | --- | --- | --- | --- | --- |
| inactive | inactive | inactive | inactive | inactive | inactive | inactive | Active | Cc1cccc(C(=O)Nc2cc(-c3ccc(F)cc3)n[nH]2)c1 | 296 nM | 1780 nM |
| inactive | inactive | inactive | inactive | inactive | inactive | inactive | Active | Cc1ccc(-c2cc(NC(=O)c3ccc(F)cc3)[nH]n2)cc1 | 138 nM | 2820 nM |
